From ChEMBL document CHEMBL1139629 (Bioorg Med Chem Lett, 2005) come the findings set out here.

Where only a bound is given, the exact number is not on record here.

Data set [1] is filed under the species Rattus norvegicus. The experiment in a line: Inhibition concentration against ADP-induced platelet aggregation using rat platelet rich plasma. In kind it is functional. The gist of the method:
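Aggregation was induced with ADP in rat platelet-rich plasma, and IC50 was taken from inhibition of aggregation. Values are the mean of two or three experiments.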

A short description of data set [2]: Area under curve in rat after oral administration at 10 mg/kg dose. Details: dose 10 mg/kg, route oral. It counts as ADME, organism-based. The settings on record: in vivo.
Data set [3] deals with dog (Canis familiaris). The experiment in a line: Area under curve in dog after oral administdogion at 0.32 mg/kg dose. The settings on record: in vivo.
The target in data set [4] is T1, Thromboxane A2 receptor (Homo sapiens, UniProt P21731).
T1 sequence (P21731 whole entry): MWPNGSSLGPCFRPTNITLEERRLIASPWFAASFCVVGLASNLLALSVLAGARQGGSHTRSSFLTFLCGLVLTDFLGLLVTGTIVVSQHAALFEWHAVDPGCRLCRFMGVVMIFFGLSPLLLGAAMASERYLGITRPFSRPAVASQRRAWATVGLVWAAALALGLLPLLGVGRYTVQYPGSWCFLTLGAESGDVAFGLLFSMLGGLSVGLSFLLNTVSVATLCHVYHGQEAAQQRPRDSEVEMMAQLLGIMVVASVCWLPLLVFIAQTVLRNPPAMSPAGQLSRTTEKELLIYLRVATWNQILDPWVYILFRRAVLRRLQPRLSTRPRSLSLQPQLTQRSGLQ
The experiment in a line: Displacement of [3H]SQ-29,548 from human Prostanoid TP receptor.

The nature of data set [5]: Total clearance in dog after intravenous administration at 0.32 mg/kg dose. It counts as ADME, organism-based, Canis lupus familiaris. On the set-up: dose 0.32 mg/kg, route intravenous. The settings on record: in vivo, read-out: CLtot.
The target of data set [6] is Prostaglandin E2 receptor EP4 subtype (Homo sapiens, UniProt P35408). The experiment in a line: Displacement of [3H]PGE-2 from human Prostanoid EP4 receptor. (In general: Loss of bound radioactivity is the signal in a displacement assay; it reports binding, not function.)
The species entered for data set [7] is Canis familiaris. Briefly: Inhibition concentration against ADP-induced platelet aggregation using dog platelet rich plasma. The settings on record: Canis lupus familiaris. In kind it is functional. The gist of the method: (§1)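 Functional IP agonism was measured as inhibition of ADP-induced aggregation in platelet-rich plasma from human, rat, dog or monkey. IC50 was taken from the inhibition of aggregation.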

Data set [8] addresses T2, Prostaglandin D2 receptor (Homo sapiens, UniProt Q13258).
T2 sequence (Q13258 whole entry): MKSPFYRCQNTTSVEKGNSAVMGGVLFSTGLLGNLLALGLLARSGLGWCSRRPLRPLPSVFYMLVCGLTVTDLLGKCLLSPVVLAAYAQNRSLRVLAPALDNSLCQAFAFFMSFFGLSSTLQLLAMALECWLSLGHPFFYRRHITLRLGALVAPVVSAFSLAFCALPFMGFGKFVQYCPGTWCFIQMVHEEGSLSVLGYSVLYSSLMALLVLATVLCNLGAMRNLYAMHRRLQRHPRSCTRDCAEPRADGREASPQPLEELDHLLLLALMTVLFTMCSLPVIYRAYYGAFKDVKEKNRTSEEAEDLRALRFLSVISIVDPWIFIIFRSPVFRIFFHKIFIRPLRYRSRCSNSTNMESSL
Briefly: Displacement of [3H]PGD-2 from human Prostanoid DP receptor.

Data set [9] in a line: Maximum concentration in rat after oral administration at 10 mg/kg dose. It counts as ADME, organism-based. On the set-up: dose 10 mg/kg, route oral. Particulars: in vivo.
The subject of data set [10] is Cell line. The experiment in a line: Inhibition concentration against ADP-induced platelet aggregation using human platelet rich plasma. It counts as functional, cell-based. In a few lines: as §1
Data set [11] is described as follows: Total clearance in rat after intravenous administration at 10 mg/kg dose. It counts as ADME, organism-based. On the set-up: dose 10 mg/kg, route intravenous. Particulars: in vivo, read-out: CLtot.
The target of data set [12] is Prostaglandin F2-alpha receptor (Homo sapiens, UniProt P43088). Briefly: Displacement of [3H]PGF-2 from human Prostanoid FP receptor.
The target of data set [13] is T3, Prostaglandin E2 receptor EP1 subtype (Homo sapiens, UniProt P34995).
T3 sequence (P34995 whole entry): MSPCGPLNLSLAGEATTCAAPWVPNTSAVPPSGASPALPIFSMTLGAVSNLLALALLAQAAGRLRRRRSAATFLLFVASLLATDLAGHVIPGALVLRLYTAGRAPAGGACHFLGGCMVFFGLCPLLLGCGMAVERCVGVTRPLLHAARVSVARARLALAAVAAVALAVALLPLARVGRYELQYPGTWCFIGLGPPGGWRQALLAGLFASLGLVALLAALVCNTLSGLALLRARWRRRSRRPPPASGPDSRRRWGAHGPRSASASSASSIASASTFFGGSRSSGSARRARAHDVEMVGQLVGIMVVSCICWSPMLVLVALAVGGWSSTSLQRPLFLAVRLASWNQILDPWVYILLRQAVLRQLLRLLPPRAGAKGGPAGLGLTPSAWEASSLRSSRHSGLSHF
The experiment in a line: Displacement of [3H]PGE-2 from human Prostanoid EP1 receptor.

Data set [14] is described as follows: Bioavailability in rat after […] administration at 10 mg/kg dose. In kind it is ADME, organism-based. Particulars: in vivo, read-out: Ba.
Data set [15] has as its target Prostaglandin E2 receptor EP2 subtype (Homo sapiens, UniProt P43116). Briefly: Displacement of [3H]-PGE-2 from human Prostanoid EP2 receptor.
Data set [16] deals with Monkey. Briefly: Inhibition concentration against ADP-induced platelet aggregation using monkey platelet rich plasma. Particulars: Cercopithecidae. It counts as functional. The gist of the method: as §1
Data set [17] has as its target Prostacyclin receptor (Homo sapiens, UniProt P43119). Briefly: Displacement of [3H]iloprost from human Prostanoid IP receptor. The gist of the method: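 Competitive radioligand binding using cloned human IP receptor, measuring displacement of [3H]-iloprost.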
A short description of data set [18]: Half life in rat after intravenous administration at 10 mg/kg dose. It counts as ADME, organism-based. On the set-up: dose 10 mg/kg, route intravenous. The settings on record: in vivo.
The target in data set [19] is T4, Prostaglandin E2 receptor EP3 subtype (Homo sapiens, UniProt P43115).
T4 sequence (P43115 whole entry): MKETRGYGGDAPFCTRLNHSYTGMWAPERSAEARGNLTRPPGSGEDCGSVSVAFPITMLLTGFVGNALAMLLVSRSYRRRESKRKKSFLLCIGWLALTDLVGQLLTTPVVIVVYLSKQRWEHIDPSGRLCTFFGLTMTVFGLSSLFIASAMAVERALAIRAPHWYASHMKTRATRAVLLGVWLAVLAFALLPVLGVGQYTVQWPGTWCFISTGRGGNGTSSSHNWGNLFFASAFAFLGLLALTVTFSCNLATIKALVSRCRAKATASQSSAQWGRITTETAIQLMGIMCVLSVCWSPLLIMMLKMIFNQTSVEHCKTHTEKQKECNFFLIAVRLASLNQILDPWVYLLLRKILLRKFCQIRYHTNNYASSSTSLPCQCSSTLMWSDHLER
The experiment in a line: Displacement of [3H]PGE-2 from human Prostanoid EP3 receptor.

Prostaglandin E2 receptor EP2 subtype, sequence (P43116 whole entry): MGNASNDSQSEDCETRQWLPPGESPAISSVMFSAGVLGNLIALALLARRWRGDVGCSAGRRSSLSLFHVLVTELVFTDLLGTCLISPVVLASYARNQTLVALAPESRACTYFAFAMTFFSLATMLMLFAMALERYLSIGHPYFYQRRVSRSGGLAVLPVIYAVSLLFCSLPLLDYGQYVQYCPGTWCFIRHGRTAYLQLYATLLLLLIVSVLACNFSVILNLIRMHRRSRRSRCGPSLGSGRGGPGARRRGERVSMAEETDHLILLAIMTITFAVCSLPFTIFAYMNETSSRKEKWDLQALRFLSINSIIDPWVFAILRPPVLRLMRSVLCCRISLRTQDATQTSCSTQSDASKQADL
Prostaglandin F2-alpha receptor, sequence (P43088 whole entry): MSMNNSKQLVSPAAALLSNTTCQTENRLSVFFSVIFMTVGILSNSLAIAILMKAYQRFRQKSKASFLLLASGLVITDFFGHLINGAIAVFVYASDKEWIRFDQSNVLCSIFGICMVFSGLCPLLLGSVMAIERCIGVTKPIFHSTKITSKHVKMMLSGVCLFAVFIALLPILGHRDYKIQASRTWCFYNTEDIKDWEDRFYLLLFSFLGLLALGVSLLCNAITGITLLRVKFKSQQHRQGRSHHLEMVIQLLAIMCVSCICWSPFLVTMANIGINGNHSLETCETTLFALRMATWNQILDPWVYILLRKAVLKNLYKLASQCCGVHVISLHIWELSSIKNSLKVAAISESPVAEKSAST
Prostaglandin E2 receptor EP4 subtype, sequence (P35408 whole entry): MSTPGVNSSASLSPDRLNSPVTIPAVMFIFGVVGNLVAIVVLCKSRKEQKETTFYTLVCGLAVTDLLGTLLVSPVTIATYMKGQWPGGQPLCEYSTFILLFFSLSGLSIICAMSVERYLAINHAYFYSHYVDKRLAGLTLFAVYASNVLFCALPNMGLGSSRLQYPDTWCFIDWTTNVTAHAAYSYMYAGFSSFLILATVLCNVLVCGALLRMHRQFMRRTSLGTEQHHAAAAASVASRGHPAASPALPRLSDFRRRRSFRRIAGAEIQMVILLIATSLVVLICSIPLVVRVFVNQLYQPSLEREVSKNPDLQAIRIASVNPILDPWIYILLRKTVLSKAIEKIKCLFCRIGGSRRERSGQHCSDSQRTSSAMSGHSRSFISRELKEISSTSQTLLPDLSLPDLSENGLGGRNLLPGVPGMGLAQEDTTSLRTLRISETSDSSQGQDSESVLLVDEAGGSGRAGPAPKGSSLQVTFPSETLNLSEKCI
Prostacyclin receptor, sequence (P43119 whole entry): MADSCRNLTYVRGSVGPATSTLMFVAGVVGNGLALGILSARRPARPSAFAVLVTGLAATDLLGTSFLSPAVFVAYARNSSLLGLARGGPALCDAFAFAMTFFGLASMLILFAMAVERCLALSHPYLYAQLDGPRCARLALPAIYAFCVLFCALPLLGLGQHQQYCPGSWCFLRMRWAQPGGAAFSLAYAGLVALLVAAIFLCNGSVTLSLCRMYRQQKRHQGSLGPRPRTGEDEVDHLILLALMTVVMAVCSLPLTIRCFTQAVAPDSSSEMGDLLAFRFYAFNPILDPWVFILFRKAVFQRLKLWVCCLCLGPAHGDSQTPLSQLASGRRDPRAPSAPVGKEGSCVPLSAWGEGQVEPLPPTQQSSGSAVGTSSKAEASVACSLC

Regarding `O=C(O)COc1cccc2c1CC[C@](O)(COC(=O)N(c1ccccc1)c1ccccc1)C2`, the IC50 turned out to be 1400 nM in data set [1], 480 nM in data set [7], 18 nM in data set [10] and 13 nM in data set [16]. The figures for the AUC in data set [2] and in data set [3] were 1590 ng·h/mL and 2200 ng·h/mL, respectively. Besides, the inhibitory constant (Ki) in [4] is over 10000 nM; in data set [6] it was over 10000 nM; in data set [8], 2300 nM; in data set [12], over 10000 nM; in [13] it was 9600 nM; in data set [15], over 10000 nM. Moreover, the inhibition constant Ki in data set [17] was found to be 8.9 nM; in data set [19] it was 8200 nM. In addition, the clearance in [5] is 2.31 mL/min/kg; in [11], 38 mL/min/kg. Also, the Cmax in data set [9] is 342 ng/mL. In addition, the bioavailability in data set [14] worked out at 38%. Besides, the half-life in data set [18] was 1.81 h.

With `CC#CCC(C)[C@H](O)/C=C/[C@@H]1[C@H]2C/C(=C/CCCC(=O)O)C[C@H]2C[C@H]1O` (stereo not given in full) [ILOPROST], in [10], it took 2.5 nM to reach half-maximal inhibition (IC50).

In the case of `O=C(O)COc1cccc2c1CC[C@](O)(COC(=O)N(c1ccccc1)c1ccccc1)C2O` (single isomer, unassigned), the results for the IC50 in data set [1] and in data set [10] were 7400 nM and 5.8 nM, respectively. The Ki in [6] was over 10000 nM; in data set [13] it was over 1000 nM; in data set [15] it was over 1000 nM; in data set [17], 110 nM; in [19] it was over 10000 nM.

On to `O=C(O)COc1cccc2c1CC[C@H](COC(=O)N(c1ccccc1)c1ccccc1)C2O` (single isomer, unassigned), for which the figures for the IC50 in data set [1] and in data set [10] were over 10000 nM and 170 nM, respectively.

For `O=C(O)COc1cccc2c1CCC[C@H]2N1CCC[C@@H]1c1nc(-c2ccccc2)c(-c2ccccc2)o1`, the Ki in [4] is over 1000 nM; in data set [6], over 10000 nM; in [8], over 1000 nM; in [12], over 1000 nM; in [13] it was over 1000 nM; in data set [15], over 1000 nM. For the same compound, the Ki was 12 nM in [17] and over 10000 nM in data set [19].

As to `O=C(O)COc1cccc2c1CC[C@](O)(COC(=O)N(c1ccccc1)c1ccccc1)[C@H]2O`, the IC50 in data set [1] is over 10000 nM; in data set [10] it was 1300 nM.

Turning to `O=C(O)COc1cccc(C[C@@H]2CCCC=C2c2nc(-c3ccccc3)c(-c3ccccc3)o2)c1`, the Ki is over 1000 nM in data set [4]; over 1000 nM in [8]; over 1000 nM in data set [12]; over 1000 nM in data set [13]; over 1000 nM in [15]; 6800 nM in data set [19].

On to `O=C(O)COc1cccc2c1CCC(COC(=O)N(c1ccccc1)c1ccccc1)C2` (stereo not given), for which the IC50 in [1] was over 10000 nM; in data set [10] it was 53 nM. In addition, the Ki in [6] is over 10000 nM; in data set [13] it was over 1000 nM; in data set [15], over 1000 nM; in data set [17], 140 nM; in data set [19], 1900 nM.

For the compound `CCC/C(CC1CCc2c(cccc2OCC(=O)O)C1)=N\OC(c1ccccc1)c1ccccc1` (stereo not given) [AP-227], the results for the IC50 in [1] and in data set [10] were 5600 nM and 150 nM, respectively.

As for `O=C(O)COc1cccc2c1CC[C@H](COC(=O)N(c1ccccc1)c1ccccc1)[C@H]2O`, the IC50 in [1] is over 10000 nM; in [10], 3200 nM.

Take `O=C(O)COc1cccc2c1CCC(COC(=O)N(c1ccccc1)c1ccccc1)=C2`: the IC50 in data set [1] is over 10000 nM; in data set [10], 91 nM.

Turning to `O=C(O)COc1cccc2c1CC[C@@](O)(COC(=O)N(c1ccccc1)c1ccccc1)C2`, the results for the IC50 in data set [1] and in [10] were over 10000 nM and 270 nM, respectively.

A word on the IC50: it is the concentration that inhibits the measured activity by half. Broadly, the AUC is concentration integrated over time. In general, Ki refers to a dissociation constant, usually derived from enzyme kinetics or from competition with a known ligand. Broadly, the Cmax is the highest concentration seen after dosing. For orientation: half-life means how long it takes for the measured level to halve.
